Results on 27 compounds are retold here after ChEMBL document CHEMBL1132271, “1-Benzopyran-4-one antioxidants as aldose reductase inhibitors” (J Med Chem, 1999).

The target of series [1] is T1, Aldo-keto reductase family 1 member B1 (Bos taurus, UniProt P16116). The series is described as follows: Inhibition of ALR2 (aldose reductase) of bovine lens. The gist of the method:
(§1)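 ALR2 partly purified from bovine lens (DEAE chromatography), 3.5 mU/mL. Run at 37 °C with 4.7 mM D,L-glyceraldehyde and 0.11 mM NADPH in 0.25 M sodium phosphate pH 6.80 with 0.38 M ammonium sulfate. Inhibitor added in DMSO, 1% final. Blank without substrate.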

The target in series [2] is Aldo-keto reductase family 1 member B1 (Bos taurus) (UniProt P16116). Nature of the series: The compound was tested for Inhibitory effect uM. The following applies: concentration not given here.
Series [3] concerns the target T1, Aldo-keto reductase family 1 member B1. Nature of the series: Inhibition of Aldose reductase 2 of bovine lens. A digest of the protocol:
as §1

Series [4] addresses Aldo-keto reductase family 1 member B1 (Bos taurus) (UniProt P16116). The series is described as follows: (§2) Compound was tested for Ratio of IC50(ALR1)/(ALR2). The gist of the method:
(§3)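 Ratio of IC50 values. ALR1 (bovine kidney; 20 mM D-glucuronate, 0.12 mM NADPH, pH 7.20) and ALR2 (bovine lens; 4.7 mM D,L-glyceraldehyde, 0.11 mM NADPH, pH 6.80). Both enzymes at 3.5 mU/mL, 37 °C, 1% DMSO. IC50 from log dose–inhibition curves in duplicate.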

The nature of series [5]: Proton dissociation constant pKa was determined at 25 degree C. Format: physicochemical. A digest of the protocol:
(§4)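 Compound solution added to buffers at ionic strength 0.1 M, pH stepped by 0.25 unit. UV–vis spectra recorded and pH measured with a calibrated electrode. pKa calculated from absorbance change at λmax of the dissociated form, then corrected for ionic strength.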

The target of series [6] is T2, Aldo-keto reductase family 1 member A1 (Bos taurus, UniProt Q3ZCJ2). Nature of the series: The compound was tested for Inhibitory effect against Aldose reductase 1 in bovine kidneys. The gist of the method:
(§5)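 Run at 37 °C with 20 mM D-glucuronate and 0.12 mM NADPH in 0.1 M sodium phosphate pH 7.20. Inhibitor added in DMSO, 1% final. Blank without substrate.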

Series [7] concerns Liposome. The series is described as follows: Antioxidant action tested in AAPH-induced malondialdehyde (MDA) of liposomes after 15 min. The class given is functional. The gist of the method:
(§6)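 Lipid (LA, 2 mg/mL) suspended in 50 mM Tris pH 7.4 and extruded into micelles with test antioxidant at 0.2 mM final. Peroxidation started with AAPH (10 mM), 37 °C in shaking water bath. Aliquots taken at intervals, mixed with 20% TCA, then 0.67% TBA, boiled 10 min, hexane-extracted. MDA read at 535 nm (ε 1.49×10^5). Means ± SE.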

The test system of series [8] is Liposome. The series is described as follows: Antioxidant action tested in AAPH-induced malondialdehyde (MDA) of liposomes after 60 min. Format: functional. The gist of the method:
as §6

Series [9] relates to Liposome. Nature of the series: Antioxidant action tested in AAPH-induced malondialdehyde (MDA) of liposomes after 30 min. The class given is functional. The gist of the method:
as §6

The test system of series [10] is Liposome. Nature of the series: Antioxidant action tested in AAPH-induced malondialdehyde (MDA) of liposomes after 40 min. Format: functional. A digest of the protocol:
as §6

For series [11], the system named is Liposome. Nature of the series: Antioxidant action tested in AAPH-induced malondialdehyde (MDA) of liposomes after 5 min. Format: functional. A digest of the protocol:
as §6

Series [12] relates to Liposome. The series is described as follows: Antioxidant action tested in AAPH-induced malondialdehyde (MDA) liposomes after 30 min. The class given is functional. A digest of the protocol: as §6
The test system of series [13] is Liposome. The series is described as follows: Antioxidant action tested in AAPH-induced malondialdehyde (MDA) liposomes after 5 min. The class given is functional. A digest of the protocol:
as §6

Series [14] concerns Liposome. Nature of the series: Antioxidant action tested inAAPH-induced malondialdehyde (MDA) liposomes after 40 min. The class given is functional, subcellular. The gist of the method: as §6
Series [15] concerns Liposome. The series is described as follows: Antioxidant action tested in AAPH-induced malondialdehyde (MDA) liposomes after 15 min. The class given is functional. The gist of the method:
as §6

Series [16] relates to Liposome. The series is described as follows: Antioxidant action tested in AAPH-induced malondialdehyde (MDA) liposomes after 60 min. Format: functional. The gist of the method:
as §6

A short description of series [17]: The compound was tested for the pKa (+/-SD) values at 25 degree C. Format: physicochemical. A digest of the protocol: as §4
Series [18] relates to Aldo-keto reductase family 1 member A1, aldehyde reductase ALR1 (Bos taurus). Nature of the series: The compound was tested for Inhibitory effect uM. The following applies: concentration not given here.
Series [19] in a line: as §2. A digest of the protocol: as §3
The target of series [20] is T2, Aldo-keto reductase family 1 member A1. The series is described as follows: The compound was tested for Inhibitory effect against ALR1 in bovine kidneys. The class given is tissue-based, Kidney. A digest of the protocol:
as §5

For series [21], the target named is Aldo-keto reductase family 1 member B1 (Bos taurus) (UniProt P16116). Nature of the series: The compound was tested for Inhibitory effect against ALR2 in bovine lenses at 77 uM. Format: tissue-based. The following applies: Lens of camera-type eye. A digest of the protocol:
as §1

SMILES strings stand for the structures.

T2 sequence (Q3ZCJ2 2-325 limits assumed): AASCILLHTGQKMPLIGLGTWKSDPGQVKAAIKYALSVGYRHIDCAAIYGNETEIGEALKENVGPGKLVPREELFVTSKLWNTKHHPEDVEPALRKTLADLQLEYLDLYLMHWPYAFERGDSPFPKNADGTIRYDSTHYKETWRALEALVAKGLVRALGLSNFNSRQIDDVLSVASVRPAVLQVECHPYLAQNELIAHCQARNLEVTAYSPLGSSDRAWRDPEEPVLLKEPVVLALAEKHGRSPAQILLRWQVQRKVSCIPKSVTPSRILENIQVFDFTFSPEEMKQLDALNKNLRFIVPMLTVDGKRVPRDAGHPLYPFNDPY

The term IC50 denotes the concentration needed to halve the response being measured. Low readings indicate inhibition by little substance, high ones a need for much substance. Turning to `O=c1cc(-c2ccc(O)c(O)c2)oc2cc(O)cc(O)c12` [LUTEOLIN], the IC50 in series [1] was found to be 9.57 µM.
The term inhibition denotes the drop in the measured response relative to a control, in per cent. For the compound `O=c1c(O)c(-c2ccccc2)oc2ccccc12`, the inhibition in series [2] amounted to 0%.
As for `COc1ccc2c(=O)cc(Cc3ccc(O)cc3)oc2c1`, the inhibition in series [2] worked out at 37%.
Take `COc1ccc2c(=O)cc(-c3ccccc3)oc2c1`: in [2], the inhibition stood at 32%.
Compound `COc1ccc2oc(Cc3ccc(O)cc3)cc(=O)c2c1` showed an inhibition in [2] of 40%.
`O=c1cc(Cc2ccc3ccccc3c2)oc2cc(O)ccc12`: it took 22.3 µM to reach half-maximal inhibition in series [3] (IC50).
Compound `O=c1cc(-c2ccccc2)oc2cccc(O)c12` showed an inhibition in [2] of 0%.
As usually defined, the pKa is the negative logarithm of the acid dissociation constant. In the case of `COc1ccc(Cc2cc(=O)c3ccc(O)cc3o2)cc1`, the Ratio in series [4] stood at 2.4. In series [5], the pKa is 7.35. The IC50 is 7.01 µM in series [3] and 16.6 µM in series [6].
Turning to `O=c1cc(C(c2ccccc2)c2ccccc2)oc2cc(O)ccc12`, inhibition in series [3] was half-maximal at 10.9 µM (IC50).
Consider `O=c1cc(CCc2ccc(O)cc2)oc2cc(O)ccc12`, for which the IC50 in series [3] was found to be 41 µM.
Regarding `Cc1cc(C(C)(C)C)c(O)c(C(C)(C)C)c1`, the Activity was found to be 1.33 nM ml-1 in series [7]; 0.937 nM ml-1 in series [8]; 1.33 nM ml-1 in [9]; 1.23 nM ml-1 in series [10]; 1.62 nM ml-1 in [11].
`O=c1cc(Cc2ccc(O)cc2)oc2cc(O)ccc12`: the Ratio in [4] worked out at 6.7. Moreover, the Activity in series [12] worked out at 1.9 nM ml-1; in [13], 2.02 nM ml-1; in series [14] it was 2.1 nM ml-1; in series [15] it was 1.95 nM ml-1; in series [16], 1.81 nM ml-1. Besides, the half-inhibitory concentration (IC50) turned out to be 2.5 µM in series [3] and 16.8 µM in series [6].
In turn, `O=c1cc(-c2ccccc2)oc2cc(O)c([N+](=O)[O-])cc12` had a pKa in series [17] of 5.3. The compound also showed a half-inhibitory concentration (IC50) in series [1] of 3.87 µM. The compound further came in with an inhibition in series [18] of 27.5%.
Consider `O=c1c(Cc2ccc(O)cc2)coc2cc(O)ccc12`, for which, in [1], the midpoint of inhibition, the IC50, lay at 60.5 µM.
For `O=C(O)c1ccc2c(=O)cc(Cc3ccc(O)cc3)oc2c1`, in series [3], the half-maximal inhibitory concentration (IC50) was 10.9 µM.
Compound `O=c1c(Cc2ccc(-c3ccccc3)cc2)c(Cc2ccc(O)cc2)oc2cc(O)ccc12` returned an inhibition in [2] of 0%.
On to `O=C(O)Cc1ccc2c(=O)cc(Cc3ccc(O)cc3)oc2c1`, for which the Ratio in series [4] worked out at 98.5. The results for the 50% inhibitory concentration (IC50) in series [3] and in [6] were 1.3 µM and 128 µM, respectively.
Consider `O=c1cc(Cc2ccccc2)oc2cc(O)ccc12`, for which the Ratio in [4] worked out at 5.9. In addition, the half-inhibitory concentration (IC50) in series [3] was 6.61 µM; in series [6] it was 39.2 µM.
With `O=c1cc(Cc2ccc(O)c(O)c2)oc2cc(O)ccc12`, the Ratio in series [19] was 4.2. Besides, the Activity in series [7] turned out to be 1.18 nM ml-1; in series [8], 1.53 nM ml-1; in series [9], 1.07 nM ml-1; in [10] it was 0.852 nM ml-1; in series [11], 0.935 nM ml-1. For the same compound, the half-maximal inhibitory concentration (IC50) was found to be 13.2 µM in series [20] and 3.14 µM in [1].
Consider `O=c1ccoc2cc(O)ccc12`, for which the Ratio in [4] turned out to be 1. The results for the 50% inhibitory concentration (IC50) in series [3] and in [6] were 137 µM and 114 µM, respectively.
In [3], `O=c1cc(CCCc2ccc(O)cc2)oc2cc(O)ccc12` had a 50% inhibitory concentration (IC50) of 29.4 µM.
`COc1ccc(Cc2cc(=O)c3ccc(OC)cc3o2)cc1` yielded an inhibition in series [2] of 0%.
In series [3], `O=c1c(Cc2ccccc2)c(Cc2ccc(O)cc2)oc2cc(O)ccc12` had an IC50 of 14.2 µM.
Take `Cc1oc2cc(O)ccc2c(=O)c1Cc1ccc(O)cc1`: in series [3], the IC50 came out at 85.7 µM.
Consider `COc1ccc2c(=O)c(Cc3ccc(O)cc3)coc2c1`, for which the inhibition in series [21] amounted to 18%.
The compound `O=c1cc(Cc2ccc(O)cc2)oc2ccc(O)cc12` had a pKa in series [5] of 8.89. In series [3], the concentration for half-maximal inhibition (IC50) amounted to 13.1 µM. In addition, the Activity in [9] was determined as 1.46 nM ml-1; in series [10], 1.29 nM ml-1; in series [15], 1.54 nM ml-1; in series [11], 1.19 nM ml-1; in series [16] it was 1.27 nM ml-1.
For the compound `O=c1cc(-c2ccc(O)c(O)c2)oc2cc(O)ccc12`, half-maximal inhibition in series [1] (IC50) was put at 6.52 µM.
